From ChEMBL document CHEMBL1121456, “Metabolic depropargylation and its relationship to aldehyde dehydrogenase inhibition in vivo” (1980)

Assays:
Rattus norvegicus [1] = species on record: Rattus norvegicus; test: T/C value of compound was measured in rats which are untreated with phenobarbital (PB); type: functional
Method in brief: (§1)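 Rats were given water (untreated) or 0.1% sodium phenobarbital drinking solution (PB-treated) for 8 days, then fasted overnight. Agent 1.25 mmol/kg ip, then ethanol 2.0 g/kg ip 1 h later; killed 1 h after ethanol. Blood acetaldehyde by head-space GC. The value is treated/saline-control blood acetaldehyde within the same pretreatment group.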

Rattus norvegicus [2] = species on record: Rattus norvegicus; test: Blood AcH level of compound was measured in rats which are treated with phenobarbital (PB); type: functional
Method in brief: (§2)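 Male Sprague–Dawley rats kept 8 days on water (untreated) or 0.1% sodium phenobarbital solution (PB-treated), then fasted overnight. Test agent given at 1.25 mmol/kg ip 2 h before sacrifice, with ethanol at 2.0 g/kg ip 1 h later; saline controls. Cardiac blood was collected into 5 mM sodium azide and frozen, then acetaldehyde was read by head-space GC. Mean ± SE.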

Rattus norvegicus [3] = species on record: Rattus norvegicus; test: The enzymatic formation of propionaldehyde from compound on inhibition with rat liver microsomes in the presence of an NADPH (treated with phenobarbital (PB)); type: functional
Method in brief: (§3)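 Liver microsomes (100000g pellet, KCl-washed) from PB-treated or naive rats, equivalent to 500 mg liver per flask. Incubated 30 min at 37 °C with 3 mM compound, pH 7.4 phosphate, NADP+ 2.0 mM, glucose 6-phosphate 2.5 mM, G6PDH, MgCl2, nicotinamide, and 30 mM semicarbazide. Six flasks were pooled, acidified with HClO4, and propiolaldehyde read by head-space GC from 3–5 determinations.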

Rattus norvegicus [4] = species on record: Rattus norvegicus; test: Blood AcH level of compound was measured in rats which are untreated with phenobarbital (PB); type: functional; method in brief: as §2
Rattus norvegicus [5] = species on record: Rattus norvegicus; test: The enzymatic formation of propionaldehyde from compound on inhibition with rat liver microsomes in the presence of an NADPH (untreated with phenobarbital (PB)); type: functional; method in brief: as §3
Rattus norvegicus [6] = species on record: Rattus norvegicus; test: T/C value of compound was measured in rats which are treated with phenobarbital (PB); type: functional; method in brief: as §1
[7] = target: T1, Aldehyde dehydrogenase 1A1 (Rattus norvegicus) (UniProt P51647); test: Percent inhibition of the enzyme […] was measured in rats which are treated with phenobarbital (PB); settings: concentration not given here
T1 sequence (whole entry): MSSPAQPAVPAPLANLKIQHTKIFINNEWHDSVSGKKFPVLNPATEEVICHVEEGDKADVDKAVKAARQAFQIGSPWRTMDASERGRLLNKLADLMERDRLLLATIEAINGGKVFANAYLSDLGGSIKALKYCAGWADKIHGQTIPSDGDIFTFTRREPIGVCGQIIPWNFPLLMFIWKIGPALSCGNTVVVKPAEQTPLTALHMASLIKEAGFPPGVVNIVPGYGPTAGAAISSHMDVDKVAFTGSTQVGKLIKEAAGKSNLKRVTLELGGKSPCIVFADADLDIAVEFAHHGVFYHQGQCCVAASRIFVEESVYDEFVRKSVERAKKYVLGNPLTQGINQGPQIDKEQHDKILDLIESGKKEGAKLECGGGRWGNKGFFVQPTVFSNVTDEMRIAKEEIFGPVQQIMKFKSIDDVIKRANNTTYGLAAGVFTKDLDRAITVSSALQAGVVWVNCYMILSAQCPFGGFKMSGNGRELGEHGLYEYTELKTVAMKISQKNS
Method in brief: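 Male Sprague–Dawley rats pretreated 8 days with 0.1% sodium phenobarbital in drinking water, then fasted overnight. They received 1.25 mmol/kg ip 2 h before sacrifice and ethanol 2.0 g/kg ip at 1 h. Liver mitochondrial low-Km aldehyde dehydrogenase activity (nmol acetaldehyde oxidized/min/mg protein, Lowry protein) was compared with saline controls as % inhibition.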

inhibition [7] [%] | SMILES | T/C (Rattus norvegicus [1]) | Blood AcH (Rattus norvegicus [2]) [µM] | Propioaldehyde generated (Rattus norvegicus [3]) [µmol] | Blood AcH (Rattus norvegicus [4]) [µM] | Propioaldehyde generated (Rattus norvegicus [5]) [µmol] | T/C (Rattus norvegicus [6])
– | C#CCNCc1ccccc1 [N-BENZYLPROPARGYLAMINE] | 18.3 | 382 | 1.16 | 203 | 0.2 | 50.3
44 | C#CC(OC)OC | 0.95 | 24.1 | 0.05 | 10.6 | – | 3.17
– | C#CCN(C)Cc1ccccc1 [PARGYLINE] | 20.2 | 247 | 2.58 | 224 | 0.61 | 32.5
– | C#CCN(CC#C)CC#C | 1.4 | 144 | 3.5 | 15.4 | 0.25 | 19
– | C#CCOC(C)(C)C | 1.77 | 13.5 | 0.22 | 19.6 | – | 1.78
– | C#CCOC | 0.95 | – | 0.05 | 10.6 | – | 1.1
